Measured values as given in ChEMBL document CHEMBL1268999, “Triazolyl tryptoline derivatives as β-secretase inhibitors” (Bioorg Med Chem Lett, 2010).

How the values were obtained:
[1] = molecular target: T1, Beta-secretase 1 (Homo sapiens, UniProt P56817); test: Inhibition of human BACE1 at 5 uM
Summary of the method: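 Recombinant human BACE1 enzymatic assay with a FRET substrate (fluorescence resonance energy transfer read-out). Candidates were crude Cu(I)-catalysed azide–alkyne products made in microtiter plates with more than 80% conversion by LC–MS. They were diluted in 50 mM sodium acetate (pH 4.5) to 25 mM stocks, based on azide input.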

[2] = molecular target: Cytochrome P450 2D6 (Homo sapiens, UniProt P10635); test: Inhibition of CYP2D6; type: ADME
Cytochrome P450 2D6, sequence (P10635 whole entry): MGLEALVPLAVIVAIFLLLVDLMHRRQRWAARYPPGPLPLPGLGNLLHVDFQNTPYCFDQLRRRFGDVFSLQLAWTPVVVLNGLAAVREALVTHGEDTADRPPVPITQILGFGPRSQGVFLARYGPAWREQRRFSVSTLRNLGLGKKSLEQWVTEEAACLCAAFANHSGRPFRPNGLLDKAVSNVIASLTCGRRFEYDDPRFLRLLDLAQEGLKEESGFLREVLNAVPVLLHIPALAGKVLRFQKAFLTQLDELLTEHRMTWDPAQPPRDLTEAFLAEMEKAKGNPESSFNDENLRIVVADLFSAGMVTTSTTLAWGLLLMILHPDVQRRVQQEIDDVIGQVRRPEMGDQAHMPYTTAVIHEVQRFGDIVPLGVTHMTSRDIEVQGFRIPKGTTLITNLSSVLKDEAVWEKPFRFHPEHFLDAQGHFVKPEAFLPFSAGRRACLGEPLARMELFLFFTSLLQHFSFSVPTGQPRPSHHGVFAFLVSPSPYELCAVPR
Summary of the method: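 CYP2D6 inhibition reported as a categorical score, where 0 = non-inhibitor.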

[3] = Protein binding in plasma; type: ADME, cell-free; conditions: read-out: PPB
Summary of the method: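 Plasma protein binding reported as a categorical level: 1 = binding >90%; 2 = binding >95%.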

[4] = test system: Hepatocyte; test: Toxicity in hepatocytes; type: cell-based
[5] = test system: Rattus norvegicus; test: Toxicity in po dosed rat; type: organism-based; conditions: in vivo
[6] = Solubility of the compound; type: physicochemical
Summary of the method: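 Aqueous solubility reported as a categorical level on a 0–3 scale, where 0 = extremely low and 3 = good.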

[7] = molecular target: T1, Beta-secretase 1; test: Inhibition of human recombinant BACE1 by FRET assay
Summary of the method: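 Recombinant human BACE1 assayed by fluorescence resonance energy transfer (FRET) cleavage of a FRET substrate. They were diluted in 50 mM sodium acetate (pH 4.5) to 25 mM stocks, based on azide input. A purified resynthesised compound was also tested.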

[8] = molecular target: Cathepsin D (Homo sapiens, UniProt P07339); test: Inhibition of human recombinant Cathepsin D by FRET assay
Cathepsin D, sequence (P07339 65-162 limits assumed): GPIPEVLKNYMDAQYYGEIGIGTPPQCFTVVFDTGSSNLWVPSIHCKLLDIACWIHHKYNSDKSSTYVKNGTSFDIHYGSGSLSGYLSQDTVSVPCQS
Cathepsin D, sequence (P07339 169-412 limits assumed): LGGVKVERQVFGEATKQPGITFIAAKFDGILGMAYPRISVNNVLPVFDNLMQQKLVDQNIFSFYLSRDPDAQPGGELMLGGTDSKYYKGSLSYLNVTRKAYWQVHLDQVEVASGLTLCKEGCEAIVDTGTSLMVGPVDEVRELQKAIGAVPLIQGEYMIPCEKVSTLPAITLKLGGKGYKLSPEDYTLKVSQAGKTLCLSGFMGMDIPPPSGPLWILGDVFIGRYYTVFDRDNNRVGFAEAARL

T1 sequence (P56817 whole entry): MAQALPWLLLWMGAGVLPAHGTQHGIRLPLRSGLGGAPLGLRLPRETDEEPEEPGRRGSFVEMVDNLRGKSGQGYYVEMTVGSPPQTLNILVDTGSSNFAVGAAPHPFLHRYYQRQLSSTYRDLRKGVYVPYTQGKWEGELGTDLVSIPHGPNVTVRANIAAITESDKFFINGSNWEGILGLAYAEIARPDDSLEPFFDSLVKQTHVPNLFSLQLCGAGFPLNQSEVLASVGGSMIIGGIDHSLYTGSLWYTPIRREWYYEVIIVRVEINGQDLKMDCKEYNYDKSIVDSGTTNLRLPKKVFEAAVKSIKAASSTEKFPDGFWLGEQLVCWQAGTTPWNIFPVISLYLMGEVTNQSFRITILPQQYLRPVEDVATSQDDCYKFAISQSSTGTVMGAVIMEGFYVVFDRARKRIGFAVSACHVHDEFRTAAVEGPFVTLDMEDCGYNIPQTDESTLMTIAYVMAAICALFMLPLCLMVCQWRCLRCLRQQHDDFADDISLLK

Row | inhibition [1] [%] | Structure (SMILES) | further results
1 | < 50 | CC(=O)CC(=O)NCc1cn(C[C@@H]2Cc3c([nH]c4ccccc34)CN2)nn1 | –
2 | < 50 | c1ccc2c3c([nH]c2c1)CN[C@H](Cn1cc(Cn2ccnc2)nn1)C3 | –
3 | < 50 | OC1(c2cn(C[C@@H]3Cc4c([nH]c5ccccc45)CN3)nn2)CCCC1 | –
4 | < 50 | CCOC(OCC)c1cn(C[C@@H]2Cc3c([nH]c4ccccc34)CN2)nn1 | –
5 | < 50 | c1ccc2c3c([nH]c2c1)CN[C@H](Cn1cc(COC2CCCCO2)nn1)C3 (some centres undefined) | –
6 | < 50 | c1ccc2c3c([nH]c2c1)CN[C@H](Cn1cc(COC[C@H]2CO2)nn1)C3 | –
7 | < 50 | N#CCCc1cn(C[C@@H]2Cc3c([nH]c4ccccc34)CN2)nn1 | –
8 | < 50 | CCCC(O)c1cn(C[C@@H]2Cc3c([nH]c4ccccc34)CN2)nn1 (some centres undefined) | –
9 | < 50 | c1ccc2c3c([nH]c2c1)CN[C@H](Cn1cc(-c2ccsc2)nn1)C3 | –
10 | < 50 | Cc1nnc(SCc2cn(C[C@@H]3Cc4c([nH]c5ccccc45)CN3)nn2)s1 | –
11 | < 50 | CC(O)c1cn(C[C@@H]2Cc3c([nH]c4ccccc34)CN2)nn1 (some centres undefined) | –
12 | < 50 | OC/C=C/c1cn(C[C@@H]2Cc3c([nH]c4ccccc34)CN2)nn1 | –
13 | < 50 | c1ccc(SCc2cn(C[C@@H]3Cc4c([nH]c5ccccc45)CN3)nn2)cc1 | –

Further lines, the compound ahead of its results:

Row | Structure (SMILES) | inhibition [1] [%] | further results
14 | c1ccc2c3c([nH]c2c1)CNCC3 [TRYPTOLINE] | – | inhibition (INH) [2]: Not Active; fraction unbound [3]: < 0.1; Activity [4]: Non-toxic; LD50 [5]: 701500 µg/g; solubility [6]: Soluble
15 | Fc1cc(F)cc(-c2cn(C[C@@H]3Cc4c([nH]c5ccccc45)CN3)nn2)c1 | < 50 | –
16 | Cc1ccc(-c2cn(C[C@@H]3Cc4c([nH]c5ccccc45)CN3)nn2)cc1 | < 50 | –
17 | OC1(c2cn(C[C@@H]3Cc4c([nH]c5ccccc45)CN3)nn2)c2ccccc2-c2ccccc21 | < 50 | –
18 | CC(=O)c1ccc(-c2cn(C[C@@H]3Cc4c([nH]c5ccccc45)CN3)nn2)cc1 | < 50 | –
19 | Nc1cccc(-c2cn(C[C@@H]3Cc4c([nH]c5ccccc45)CN3)nn2)c1 | < 50 | –
20 | c1ccc(-c2ccc(-c3cn(C[C@@H]4Cc5c([nH]c6ccccc56)CN4)nn3)cc2)cc1 | < 50 | –
21 | CC[C@H]1CN2CCc3c([nH]c4ccccc34)[C@H]2C[C@@H]1C[C@@H]1NCCc2c1[nH]c1ccccc21 | – | inhibition (INH) [2]: Not Active; fraction unbound [3]: < 0.05; Activity [4]: Toxic; LD50 [5]: 235.5 µg/g; solubility [6]: Insoluble
22 | c1ccc2c(-c3cn(C[C@@H]4Cc5c([nH]c6ccccc56)CN4)nn3)cccc2c1 | < 50 | –
23 | COc1ccc2cc(-c3cn(C[C@@H]4Cc5c([nH]c6ccccc56)CN4)nn3)ccc2c1 | > 50 | IC50 [7]: 1.49 µM; IC50 [8]: > 100 µM
24 | OC(c1ccccc1)c1cn(C[C@@H]2Cc3c([nH]c4ccccc34)CN2)nn1 (some centres undefined) | < 50 | –
